High-throughput results (PubChem)
Kir21 inh = inhibitors of mouse Kir2.1 inward-rectifier potassium channel; Inward rectifier potassium channel 2 (Mus musculus), P35561; HEK293-Kir2.1, FluxOR thallium flux fluorescence; active compounds read low; AID 1672, 2009; 0.85% of 310,000 active; B-score at 10 µM;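 active = fluorescence ratio B-score at or below minus 3 SD of library scores, with starting-brightness B-score within 2 SD, cut at about -4.2 in these data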;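 note: channel flux triggered by added potassium and thallium sulfate stimulus; B-score of peak minus minimum fluorescence over baseline after thallium stimulus; more negative B-score means stronger Kir2.1 block with less thallium influx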
TRPC6 act = mouse TRPC6 channel activators, primary screen, cell-based, HEK293, membrane potential dye. Short transient receptor potential channel 6 (Mus musculus), Q61143. HEK293-TRPC6 membrane potential dye fluorescence; active compounds read high. B-score at 10 µM. 0.13% of 310,000 active. AID 2550, 2010;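 active = B-score of the integrated fluorescence ratio above library mean plus 3 SD, and starting fluorescence ratio within library mean plus 5 SD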;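 note: higher score means more depolarization so channel activation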
TRPC4 PAM = positive allosteric modulators of TRPC4, primary screen, cell-based, mouse TRPC4beta, HEK293 mu-opioid, Fluo-4 calcium. 0.42% of 310,000 active. DAMGO EC20, Fluo-4 Ca2+ flux; active compounds read high. AID 2227, 2009. B-score at 10 µM;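 active = B-score of calcium response area above 5 SD of library B-scores, with initial fluorescence ratio within 5 SD of library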;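 note: B-score of integrated fluorescence ratio over time as area under calcium response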
TRPC6 inhibitor = mouse TRPC6 channel inhibitors, primary screen, cell-based, HEK293, membrane potential dye | Short transient receptor potential channel 6 (Mus musculus), Q61143 | ACh-evoked depolarization; active compounds read low | B-score at 10 µM | 1.1% of 310,000 active | AID 2553, 2010;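 active = B-score under library mean minus 3 SD, initial fluorescence not abnormally high, positive integrated signal ratio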;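 note: B-score derived from integrated fluorescence ratio over the kinetic read; more negative B-score means stronger inhibition of depolarization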
TRPC4 agonist = activators of mouse TRPC4 channel, primary screen, Fluo4 calcium, HEK293 TRPC4beta/mu-opioid cells; AID 2237, 2010; B-score at 10 µM; 0.49% of 310,000 active; Fluo4 calcium fluorescence; active compounds read high; Short transient receptor potential channel 4 (Mus musculus), Q9QUQ5;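 active = B-score above 5 SD of library B-scores, and initial fluorescence ratio not above library mean plus 5 SD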;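 note: positive B-score marks a calcium rise read as TRPC4 activation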
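Assay system: HEK293 stable line with TRPC4beta plus mu-opioid receptor. Times: dye 45 min RT, read 110 s. Measured by: kinetic Fluo4 calcium fluorescence. Measure: B score of integrated ratio. Controls: assay buffer as low control, maximal DAMGO as high control.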
TRPC4 block = inhibitors of mouse TRPC4 channel, primary screen, Fluo4 calcium, HEK293 TRPC4beta/mu-opioid cells; Short transient receptor potential channel 4 (Mus musculus), Q9QUQ5; DAMGO-evoked Fluo4 calcium flux; active compounds read low; B-score at 10 µM; 0.39% of 300,000 active;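 active = B-score over 3 SD under the library average, no early fluorescence shift, positive overall ratio signal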
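test system = HEK293 cells with stable TRPC4beta plus mu-opioid receptor expression | detection = Fluo4 Ca2+ flux fluorescence | read-out = integrated fluorescence ratio relative to baseline, converted to per-well B score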
* = called active by the depositor. Only some compounds are listed: those with a hit (about 3% of all), similar ones and a draw of the others.

COc1ccc(C)cc1NS(=O)(=O)c1ccc2c(c1)N(C)CCO2 was read as Kir21 inh -5.6*, TRPC6 act inactive, TRPC4 PAM inactive, TRPC6 inhibitor inactive, TRPC4 agonist inactive and TRPC4 block inactive.
For Cc1ccc(C2(C(=O)N3CCC(n4nc(-c5ccccc5)oc4=O)CC3)CC2)cc1 the results were Kir21 inh 0.14, TRPC6 act inactive, TRPC4 PAM inactive, TRPC6 inhibitor inactive, TRPC4 agonist inactive and TRPC4 block inactive.
For Cc1ccc(-n2cc(CNCC3CC(=O)N(C4CC4)C3)c(-c3cccc(C)c3)n2)cc1 (stereo unspecified) the results were Kir21 inh -0.6, TRPC6 act inactive, TRPC4 PAM inactive, TRPC6 inhibitor inactive, TRPC4 agonist 153* and TRPC4 block inactive.
`CC1(C)CC(NC2C3CC4CC(C3)CC2C4)CC(C)(C)N1` (stereo unspecified) gave Kir21 inh -2.2, TRPC6 act inactive, TRPC4 PAM 12*, TRPC6 inhibitor inactive, TRPC4 agonist inactive and TRPC4 block inactive.
O=C(Nc1cccc(NC(=O)c2ncn[nH]2)c1)c1cccc(Cl)c1 was read as Kir21 inh -0.07, TRPC6 act inactive, TRPC4 PAM inactive, TRPC6 inhibitor inactive, TRPC4 agonist inactive and TRPC4 block inactive.
Screening Cc1ccc(C(=O)Nc2ccc(N3CCCC3)cc2)cc1 returned Kir21 inh 0.12, TRPC6 act inactive, TRPC4 PAM inactive, TRPC6 inhibitor inactive, TRPC4 agonist inactive and TRPC4 block inactive.
CC(C)NCC(O)(c1ccc(Cl)cc1)c1ccc(Cl)cc1 was read as Kir21 inh -4, TRPC6 act inactive, TRPC4 PAM inactive, TRPC6 inhibitor inactive, TRPC4 agonist inactive and TRPC4 block inactive.
`CCCCN(CCCNC(=O)c1ccc(CS(=O)(=O)c2ccc(OC)cc2)o1)Cc1ccccc1` gave Kir21 inh 0.02, TRPC6 act inactive, TRPC4 PAM inactive, TRPC6 inhibitor inactive, TRPC4 agonist inactive and TRPC4 block -6*.
Screening Cc1ccc(S(=O)(=O)N(C)C)cc1NC(=S)N1CCc2ccccc21 returned Kir21 inh 1.1, TRPC6 act inactive, TRPC4 PAM inactive, TRPC6 inhibitor inactive, TRPC4 agonist inactive and TRPC4 block inactive.
Screening CCOC(=O)c1nnn2c1nc(N1CCCCC1)c1ccccc12 returned Kir21 inh -2.1, TRPC6 act inactive, TRPC4 PAM inactive, TRPC6 inhibitor inactive, TRPC4 agonist inactive and TRPC4 block inactive.
Screening CCN(Cc1ccccc1)c1ccc(/C=N/N=C(N)N)cc1 returned Kir21 inh -14*, TRPC6 act inactive, TRPC4 PAM inactive, TRPC6 inhibitor inactive, TRPC4 agonist 145* and TRPC4 block inactive.
Screening Cc1ccccc1NC(=S)NCc1cccn1C returned Kir21 inh 0.63, TRPC6 act inactive, TRPC4 PAM inactive, TRPC6 inhibitor inactive, TRPC4 agonist inactive and TRPC4 block inactive.
Cc1onc(-c2ccccc2)c1C(=O)NC(=S)NNC(=O)c1ccco1 was read as Kir21 inh 1.3, TRPC6 act inactive, TRPC4 PAM inactive, TRPC6 inhibitor inactive, TRPC4 agonist 84* and TRPC4 block inactive.
CN(Cc1ccc(N(C)C)cc1)C(=O)c1cc2ccccc2o1 was read as Kir21 inh 0.41, TRPC6 act inactive, TRPC4 PAM inactive, TRPC6 inhibitor inactive, TRPC4 agonist inactive and TRPC4 block inactive.
NC(=O)c1ccccc1NC(=O)c1ccoc1 was read as Kir21 inh 0.06, TRPC6 act inactive, TRPC4 PAM inactive, TRPC6 inhibitor inactive, TRPC4 agonist inactive and TRPC4 block inactive.
`Cc1ccccc1CN1CCN(C2CCC2)CC1CCO` (stereo unspecified) gave Kir21 inh 0.35, TRPC6 act inactive, TRPC4 PAM inactive, TRPC6 inhibitor inactive, TRPC4 agonist inactive and TRPC4 block inactive.
O=C(CCNC(=O)c1ccco1)Nc1ccc(Cl)c(C(F)(F)F)c1 was read as Kir21 inh 2.3, TRPC6 act inactive, TRPC4 PAM inactive, TRPC6 inhibitor inactive, TRPC4 agonist inactive and TRPC4 block inactive.
Clc1ccccc1CSc1nc2ccncc2[nH]1 was read as Kir21 inh -0.19, TRPC6 act inactive, TRPC4 PAM inactive, TRPC6 inhibitor inactive, TRPC4 agonist inactive and TRPC4 block -6*.
CN1CCN(c2ccc(Cl)cc2NC(=O)CC2OC(=O)c3ccccc32)CC1 (stereo unspecified) was read as Kir21 inh -2.5, TRPC6 act inactive, TRPC4 PAM 23*, TRPC6 inhibitor inactive, TRPC4 agonist inactive and TRPC4 block inactive.
Screening Cc1ccc(NC(=O)C2CC(=O)n3ncnc3N2)cc1C (stereo unspecified) returned Kir21 inh -0.99, TRPC6 act inactive, TRPC4 PAM inactive, TRPC6 inhibitor inactive, TRPC4 agonist inactive and TRPC4 block inactive.
For COc1ccc(CN2CCN(c3nc4ccccc4s3)CC2)cc1 the results were Kir21 inh 1.1, TRPC6 act inactive, TRPC4 PAM 23*, TRPC6 inhibitor inactive, TRPC4 agonist inactive and TRPC4 block inactive.
Cc1cc(F)ccc1S(=O)(=O)N1CCCOC1CNC(=O)C(=O)NC1CCCCC1 (stereo unspecified) was read as Kir21 inh 0.28, TRPC6 act inactive, TRPC4 PAM inactive, TRPC6 inhibitor inactive, TRPC4 agonist inactive and TRPC4 block inactive.
Screening CC(C)CCc1noc(CN2CCN(c3ccc(Cl)cn3)CC2)n1 returned Kir21 inh 0.57, TRPC6 act inactive, TRPC4 PAM 16*, TRPC6 inhibitor inactive, TRPC4 agonist inactive and TRPC4 block inactive.
O=C(N/N=C/c1ccc2c(c1)OCO2)C1CC1 was read as Kir21 inh -0.15, TRPC6 act inactive, TRPC4 PAM inactive, TRPC6 inhibitor inactive, TRPC4 agonist inactive and TRPC4 block inactive.
CCc1noc(C)c1C(=O)Nc1cc(S(=O)(=O)N2CCOCC2)ccc1OC(C)C was read as Kir21 inh -0.07, TRPC6 act inactive, TRPC4 PAM inactive, TRPC6 inhibitor inactive, TRPC4 agonist inactive and TRPC4 block inactive.
For CN(C)CCCNc1ncnc2oc(-c3ccccc3)c(-c3ccccc3)c12 the results were Kir21 inh -4.6*, TRPC6 act inactive, TRPC4 PAM inactive, TRPC6 inhibitor inactive, TRPC4 agonist inactive and TRPC4 block inactive.
